Test results as given in the EternaBench riboswitch data.

Tested on: MS2 coat protein
Experiment: apparent Kd, MS2 coat protein; higher = weaker binding; RNA-MaP array; FMN 200 µM where present
Method in brief: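 SNAP-549-labelled MS2 coat protein, doubled from 0.7 or 1.5 nM to 3 µM, was titrated over designs transcribed by stalled E. coli RNA polymerase on Illumina sequencing-chip clusters. Titrations were run without and then with constant ligand in 100 mM Tris-HCl pH 7.5, 80 mM KCl, 4 mM MgCl2, BSA, DTT, yeast tRNA and Tween-20. The apparent Kd is the median of filtered per-cluster fits to green signal normalised to red-channel RNA signal and control-cluster median Fmax.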

[1] = designed as: OFF switch for flavin mononucleotide, no ligand
[2] = ligand present: flavin mononucleotide, designed as: OFF switch for flavin mononucleotide
[3] = designed as: ON switch for flavin mononucleotide, no ligand
[4] = ligand present: flavin mononucleotide, designed as: ON switch for flavin mononucleotide

Row | Sequence | apparent Kd [1] [nM] | apparent Kd [2] [nM] | apparent Kd [3] [nM] | apparent Kd [4] [nM]
1 | CUGCUCCGUGUAGGAUAUGCAUACUCCCAUUAUGCAGAAGGACAUGAGGAUCACCCAUGUAUGUUAUUAUCACGUGUUGCGUAC | 25.7 | 92.2 | – | –
2 | GAGAGACAUGAGGAUCACCCAUGUAGAAUAGAACAAGGAUAUGUGGAAGGCGGAGGAGAGACAGAAGGUGUAGGAG | – | – | 108 | 52.9
3 | AUGUGGUUCCCGGCCGUCGUGUACGAGGAUAUCCUCGAACAUGAGGAUCACCCAUGUAACGUUGUGGAGAAGGCGUACGCUCGG | – | – | 31.3 | 5.48
4 | UUUUAACAUGAGGAUCACCCAUGUGAGGAUAUCGAAAUUUAUAUUUAUAUUAAUUUUUCGAGAAGGCACAUUUU | 169 | 157 | – | –
5 | CGUGACGACAUAGGAUAUUGAUACAUGAGGAUCACCCAUGUCACCCAUUUAUCUCAAAUUGUUGACAAGAAGGAUGUGGUCACG | – | – | 16.7 | 10.8
6 | AGAUGACAAAGUCAUCUCGCUUUGACAUGAGGAUCACCCAUGUAGGAUAUAUUACUCAAAGAGUAAUAGAAGGACAUGUUUCUG | 72.7 | 163 | – | –
7 | CCCGUGUUAGGAUAUACGGCACACCCACCAGCGGGUGUAUAGUAGAAGGAACAUGAGGAUCACCCAUGUAUAAC | 34.9 | 51.4 | – | –
8 | ACAUGAGGAUCACCCAUGUUAAACGAGGAUAUAUGACUGCACAUGAGGUUCACCCAUGUUCUACCGUAGAAGGUGUAAAUAAUU | – | – | 68.5 | 70.6
9 | UUACUGUUAUAGAAGGGUAUUUGGGAAUUACAUGAGGAUCACCCAUGUUUUAUAGGAUAUGUAUAUAGUAUUUAAUCAAGUUUA | 17.8 | 15.7 | – | –
10 | AAUUCGUUCUAGAAGGUGCAUUUGUUAAACGUGCAAGGAUAUAGACAUGAGGAUCACCCAUGUCUAUGAGACAUCGGCCUCCUG | 5.33 | 8.23 | – | –
11 | AGUUUGUGAGGAUAUCCAAUAUAUGACAUGAGGAUCACCCAUGUUUCCACUCGUACCUCCGGAGAAGGCACUGCGU | 30.7 | 26.9 | – | –
12 | AUAUAUUAGUUAGGAUAUCUGUAAUUUAUUGAAACAUGAGGAUCACCCAUGUUCAUAAAUUUAUAGGAGAAGGGAUAGAUAUAU | – | – | 5.17 | 5.03
13 | AUAGGCCUAGGAUAUACAUGAGGAUCACCCAUGUUAAUACUUCAAUCAUGAUAAACGUGUAGAAGGAGGAAUAA | 25.8 | 26.1 | – | –
14 | CGAUACAUGAGGGUCUCCCAUGACAUGAGGAUCACCCAUGUGCAGGAUAUACGUGUGAUGGUAUAGUAGAAGGGCACUCUAUGU | 29.2 | 36.9 | – | –
15 | AAAUCGGUAGGAUAUACGAUUUGGUACUAGACCGAGGAACCACAUGAGGAUCACCCAUGUAGAAGGACCAGAUA | 20.7 | 13.9 | – | –
16 | GUCAGCUCGUGAGGAUAUCCAACACUGCUUCGGCAGUGUAUUAAGAUCACAUGAGGAUCACCCAUGUAGAAGGCACGAGCUGAU | 6.48 | 7.55 | – | –
17 | UUAUGCUUUGAGAAGGUACAAACUACAUAUUGCGCACAUGAGGAUCACCCAUGUUGGUGAAUAAGUAAGGAUAUUAGACUGUGC | 133 | 102 | – | –
18 | GGGCAACAUGAGGAUCACCCAUGUCAGGAUAUUGGGCCGGGCCCGAAAGGGCCCGGAACAAGAAGGGACAGCCC | 23.5 | 24.5 | – | –
19 | GGUCGUCACAUUAACAUGAGGAUCACCCAUGUCAAAAGACAUGAGGAUAUGCAUCCUAAUUGGAUGCAGAAGGCAUGGACGACC | – | – | 507 | 32.7
20 | GUAGCUAUCGGAGGAUAUUCAUACUGGAAACGGACAUGAGGAUCACCCAUGUGGCGAAAGCCUUGGGAGAAGGUCGAUAGCUAC | – | – | 177 | 10.1
21 | AACCGUGCGGAGGAUAUUGAUAUCCCAGUCUAUCAAGAAGGCUGCACAUGAGGAUCACCCAUGUGAUCCGUGCU | 21.2 | 116 | – | –
22 | GAAGUUAGAGGAUAUACAUGAGGAUCACCCAUGUGUGAAGUUAACUUUGUAUAUUAAUGUAGAAGGCUAACUUC | 42.5 | 118 | – | –
23 | UGCUGUGUCAGAGGAUAUACGUCAAUAAUCCAUUGCAAAUAGCGAUGGACAUGAGGAUCACCCAUGUAGAAGGCUGUCACAGCA | 58.3 | 242 | – | –
24 | GACUCGAAUGUAGGAUAUGCUGAGGAUAACUCAGCAGAAGGACAUGAGGAUCACCCAUGUAAAUGAGUGAAUAAUAAACGAGUC | 1400 | 129 | – | –
25 | AGCUACGUUUCGUAGCAGCUAGGUGAGGAUAUCCACUCUACAUGAGGAUCACCCAUGUUAACAUGGGAGAAGGCGCCUAGAAAG | – | – | 104 | 11.8
26 | GUCGGAAACGACAAUGAUAGGACUGAGGAUAUACAUAAGUUUGUCCAUACAUGAGGAUCACCCAUGUAGAAGGCAGUCCUAUCU | 6.33 | 15.9 | – | –
27 | CUGCCUUAUGUAGGAUAUGCAUAGCGUUGCUAUGCAGAAGGACAUGAGGAUCACCCAUGUAUGUAAUCAAUACAUAUCUGGCAG | 19.8 | 122 | – | –
28 | GGCGUGUUAGGAUAUCGCGGCGGCGGCGUUUGUUGUUGUUGUGAGAAGGAACAUGAGGAUCACCCAUGUGCGCC | 18.4 | 27.4 | – | –

Row | Sequence | apparent Kd [1] [nM] | apparent Kd [2] [nM] | apparent Kd [3] [nM] | apparent Kd [4] [nM]
29 | GAGCCCGAUGAGAAGGGUUACAUGAGGAUCACCCAUGUCGACCUUGGCGUAACAGGAUAUCAUCGAGCUCUGUGCGUUGACCCA | 25.5 | 132 | – | –
30 | AGUUACAAACUCAACAUGAGGAUCACCCAUGUACUCUCUUGUAAGGAUAUACAUUCGUAUUGAAAGUAGAAGGUACUAAUUAUG | – | – | 69.4 | 69.8
31 | UUCUUUGUUGUGAGGAUAUCGUAUUCUUUUUGUUACGAGAAGGCACAUGAGGAUCACCCAUGUUUCUUGAUGUU | 16.9 | 45.8 | – | –
32 | AACUAACAUGAGGAUCACCCAUGUUGCAGCGGUUGAGGAUAUGUGGGUGAAAAUAGCAUGGCAGAAGGCGAGUGUA | – | – | 120 | 238
33 | AUACAUGAGGAUCACCCAUGUUACUGGGUCUUUUUAGAACGUAGAAGGAUGAUAUUAUAAAUAUCAUAGGAUAUACUAUAUUGU | 52 | 59.5 | – | –
34 | UAGUAUAAGGGCAUUAAACAUGAGGAUCACCCAUGUACGAUAGAGGAUAUGCAUUUCAGUUUAGAGUAGAAGGUUAGAGAAUUG | 39.5 | 41.6 | – | –
35 | UUGGAGUUCGUAGGAUAUGUAGGAUAUUCCUACAUGAGGAUCACCCAUGUAUGCAUGGAAGAAGGACAGAAGGACGAGCUCCAU | – | – | 184 | 13
36 | CUCAUGUCAGGAUAUAGCCACAUGAGGAUCACCCAUGUGGACUAGAAGGGACAUGAGGAUCACCCAUGUAUGAA | 11.4 | 10.2 | – | –
37 | CAUUAAUUCAUUAUAGUUAUUAUACAGGAUAUGUUACAUGAGGAUCACCCAUGUAUUCAUGGUAAACAGAAGGGUAAUUCUAGU | 20.1 | 19.7 | – | –
38 | CACGUACAUGAGGAUCACCCAUGUUAGGAUAUGUUUACCGGAAGGCAUUCUUGGGUAAACAGAAGGGACGAAAC | 22.5 | 31.8 | – | –
39 | UAAAAGCGAGGAUAUACAUGAGGAUCACCCAUGUGAGGCGAAACGCCUCGGGCCAUCAGUAGAAGGUGCAAAAC | 109 | 84.8 | – | –
40 | AUUUUAAUAUAGGAUAUCGAUUUUAUUAUUUAACGAGAAGGAUAAACAUGAGGAUCACCCAUGUGGUAUCAUGG | 158 | 140 | – | –
41 | UUAAAACGUGUGAGGAUAUCGAGAGUAGCUGAUCUCGAGAAGGCACAUGAGGAUCACCCAUGUGGCCUGCACCG | 14.6 | 14.7 | – | –
42 | CUUUUGUGAGGAUAUCAGGUGUGCUAGCGUACUGGUACAUCUGAGAAGGCACAUGAGGAUCACCCAUGUUCCUC | 42.2 | 238 | – | –
43 | AAUUUCAGAAGAGGAUAUUGACAUGAGGAUCACCCAUGUAUUUGGGAAUGUUUACUGAAUUCUUACAAGAAGGUUUACGAACUU | 98 | 79.7 | – | –
44 | AACAAUCUAUCUGAGGAUAUCAUGUCAAAGACAUGAGGAUCACCCAUGUUGCAGGAAACUGCUCAUGAGAAGGCAGAUAGAUUGA | – | – | 614 | 43.7
45 | AUUUUGUGAGGAUAUGUGGCUUCGAUCGUGAGAUCGAGGCUACAGAAGGCACAUGAGGAUCACCCAUGUUCCUA | 20.6 | 206 | – | –
46 | AAAUAGGAAGGAUAUACGGCGGGAUACUGGUUCCACGUGUUACAUGAGGAUCACCCAUGUAGAAGGUCUGGUUA | 24.7 | 55.4 | – | –
47 | UUUAUAAAGAAAGGAUAUAGUAUAAUAAUUUAAUUAGAAGGUUCACACAUGAGGAUCACCCAUGUAUGAGGAUCACCCAUGUAU | 35.2 | 29.1 | – | –
48 | AGCAUGUGAGGAUAUGCGGACUCCGGUAAAGCUGGAGUCCAGUAGAAGGCACAUGAGGAUCACCCAUGUGAGAU | 59.7 | 212 | – | –
49 | CUUUAAGUCGAGAAGGACAUGAGGAUCACCCAUGUAGGAUAUCGAUUAGCUUGCAUCCCGAGCCGCAUCGGUGUGACUGGUGGG | – | – | 36.5 | 7.83
50 | GCGAUUUUGUAGAAGGUACGUGAUAAGACAAAGUAAGGAUAUACUGACAUGAGGAUCACCCAUGUAUAAAUAGUUAACAGUCGC | – | – | 18.5 | 11.7
51 | AGUUAAUAUCGAGGAUAUGUCUAAACACAUGAGGAUCACCCAUGUAUGUGUAUAGAAGGCGAUAUUAACAGCAUGUUACAUGCA | – | – | 28.8 | 8.58
52 | GUGCGUGGCUAGGAUAUUGUGGAGUUUAGUCAGCGAGAAGGAGCCACAUGAGGAUCACCCAUGUGGUGUAGCUC | 17.2 | 94.5 | – | –
53 | CCAUAAAAGAUCCAAAAUUACAACAUGAGGAUCACCCAUGUGCAGGAUAUCGUGAAAGUAAAAUACGAGAAGGGCAAACACUGC | 365 | 442 | – | –
54 | GGAUGAGCAAUAGGAUAUGCUGGUAUUGAAUGGGUAGAAGGAUUUCUAGUGGUAAAGACAUGAGGAUCACCCAUGUAGCGGCCC | – | – | 328 | 265
55 | CAGCGGUCAGGAUAUGCAUGGCGGGACUUGCGUCGUGGCGUGGAGAAGGGACAUGAGGAUCACCCAUGUGGGAA | 134 | 81.9 | – | –
